Key:
Glutamine synthetase [1] = molecular target: T1, Glutamine synthetase (Escherichia coli K-12, UniProt P0A9C5); assay: (§1) Binding affinity towards glutamine synthetase
T1 sequence (P0A9C5 whole entry): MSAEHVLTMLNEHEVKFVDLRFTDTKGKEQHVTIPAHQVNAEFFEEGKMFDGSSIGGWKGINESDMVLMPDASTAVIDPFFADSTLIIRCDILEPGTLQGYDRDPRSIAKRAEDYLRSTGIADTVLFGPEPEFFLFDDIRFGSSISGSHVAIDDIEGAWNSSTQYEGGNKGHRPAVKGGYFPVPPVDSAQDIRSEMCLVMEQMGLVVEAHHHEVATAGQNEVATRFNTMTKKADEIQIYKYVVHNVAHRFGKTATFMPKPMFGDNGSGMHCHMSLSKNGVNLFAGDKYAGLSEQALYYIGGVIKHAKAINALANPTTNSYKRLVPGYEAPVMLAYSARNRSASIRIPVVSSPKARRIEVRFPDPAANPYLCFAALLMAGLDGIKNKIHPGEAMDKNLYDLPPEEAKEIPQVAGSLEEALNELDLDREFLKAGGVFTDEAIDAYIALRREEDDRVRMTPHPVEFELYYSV
Method in brief: (§2)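 E. coli strain W glutamine synthetase (fully activated), full forward reaction read by inorganic phosphate release at 37 °C, pH 7.4 Tris-HCl. Glutamate was varied from 15 to 80 mM, with ATP and NH4Cl fixed at standard levels. At least four inhibitor levels were tested, each dose at least in triplicate. Ki came from Lineweaver–Burk plots and is given as mean ± SEM.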

Glutamine synthetase [2] = molecular target: T1, Glutamine synthetase; assay: as §1; method in brief: as §2; remark: listed apart in the source
Glutamine synthetase [3] = molecular target: T1, Glutamine synthetase; assay: Inhibitory concentration against glutamine synthetase incubated at 37 degree C for 20 minutes in pH 7.4
Method in brief: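 Fully activated E. coli strain W GS (30 pkat) in 50 mM Tris-HCl pH 7.4 with 100 mM glutamate, 5 mM ATP, 1 mM NH4Cl and 25 mM MgCl2, run at 37 °C for up to 20 min. Phosphate release was measured from the initial linear rate. IC50 came from linear regression of % control against log concentration.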

SMILES	Ki (Glutamine synthetase [1]) [µM]	Ki (Glutamine synthetase [2]) [µM]	IC50 (Glutamine synthetase [3]) [µM]
NCP(=O)(O)CC[C@H](N)C(=O)O	0.59	0.59	1
NCCP(=O)(O)CC[C@H](N)C(=O)O	13	13	55
N[C@@H](CCP(=O)(O)CCC(=O)O)C(=O)O	147	150	970
CP(=O)(O)CC[C@H](N)C(=O)O	0.6	0.6	1.2
N[C@@H](CCP(=O)(O)CO)C(=O)O	2.1	2.1	10.4
C[C@@H](N)P(=O)(O)CC[C@H](N)C(=O)O	3.4	3.4	31
C[C@H](N)P(=O)(O)CC[C@H](N)C(=O)O (mixture of isomers)	3.7	3.7	33

Reference: ChEMBL document CHEMBL1140441, “Design, synthesis, and activity of analogues of phosphinothricin as inhibitors of glutamine synthetase” (J Med Chem, 2005)
